ChEMBL document CHEMBL1155222, “Synthesis and anticancer activity of N-bis(trifluoromethyl)alkyl-N'-thiazolyl and N-bis(trifluoromethyl)alkyl-N'-benzothiazolyl ureas” (2009)

Key:
Type in all cases: functional
[1] = test system: MOLT-4; assay: Anticancer activity against human MOLT4 cells after 48 hrs by sulforhodamine B assay; details: MOLT-4, 48 h
Outline: (§1)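 NCI 60-cell-line screen. Cells grown in RPMI 1640 with 5% FBS and 2 mM L-glutamine, plated at 5000–40,000 cells/well, and preincubated 24 h at 37 °C under 5% CO2. Compounds were taken from DMSO stocks and tested at five final concentrations, 10^-4 to 10^-8 M, for 48 h. Cells were TCA-fixed, stained with 0.4% SRB, and read at 515 nm. GI50, TGI and LC50 were derived as log molar values.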

[2] = test system: SR; assay: Anticancer activity against human SR cells after 48 hrs by sulforhodamine B assay
Outline: (§2)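 NCI 60-cell-line panel; cells grown in RPMI 1640 with 5% FBS and 2 mM L-glutamine, plated at 5000–40,000 cells/well and preincubated 24 h at 37 °C, 5% CO2. Compounds came from DMSO stocks diluted in medium with gentamicin and were tested at five final concentrations, 10^-4 to 10^-8 M, for 48 h. Cells were fixed with TCA, stained with SRB and read at 515 nm. GI50, TGI and LC50 were derived as log molar values.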

[3] = test system: EKVX; assay: Anticancer activity against human EKVX cells after 48 hrs by sulforhodamine B assay; outline: as §1
[4] = test system: HOP-62; assay: Anticancer activity against human HOP62 cells after 48 hrs by sulforhodamine B assay; details: HOP-62, 48 h; outline: as §1
[5] = test system: HOP-92; assay: Anticancer activity against human HOP92 cells after 48 hrs by sulforhodamine B assay; details: HOP-92, 48 h; outline: as §1
[6] = test system: NCI-H226; assay: Anticancer activity against human NCI-H226 cells after 48 hrs by sulforhodamine B assay; details: NCI-H226, 48 h; outline: as §1
[7] = test system: NCI-H322M; assay: Anticancer activity against human NCI-H322M cells after 48 hrs by sulforhodamine B assay; outline: as §1
[8] = test system: NCI-H460; assay: Anticancer activity against human NCI-H460 cells after 48 hrs by sulforhodamine B assay; details: NCI-H460, 48 h; outline: as §1
[9] = test system: COLO 205; assay: Anticancer activity against human COLO205 cells after 48 hrs by sulforhodamine B assay; details: COLO 205, 48 h; outline: as §1
[10] = test system: HCT-116; assay: Anticancer activity against human HCT116 cells after 48 hrs by sulforhodamine B assay; details: HCT-116, 48 h; outline: as §1
[11] = test system: HCT-15; assay: Anticancer activity against human HCT15 cells after 48 hrs by sulforhodamine B assay; details: HCT-15, 48 h; outline: as §1
[12] = test system: HT-29; assay: Anticancer activity against human HT-29 cells after 48 hrs by sulforhodamine B assay; details: HT-29, 48 h; outline: as §1
[13] = test system: KM12; assay: Anticancer activity against human KM12 cells after 48 hrs by sulforhodamine B assay; details: KM12, 48 h; outline: as §1
[14] = test system: SW-620; assay: Anticancer activity against human SW620 cells after 48 hrs by sulforhodamine B assay; details: SW-620, 48 h; outline: as §2
[15] = test system: SF-268; assay: Anticancer activity against human SF268 cells after 48 hrs by sulforhodamine B assay; details: SF-268, 48 h; outline: as §1
[16] = test system: SF-295; assay: Anticancer activity against human SF295 cells after 48 hrs by sulforhodamine B assay; details: SF-295, 48 h; outline: as §1
[17] = test system: SF-539; assay: Anticancer activity against human SF539 cells after 48 hrs by sulforhodamine B assay; details: SF-539, 48 h; outline: as §1
[18] = test system: U-251; assay: Anticancer activity against human U251 cells after 48 hrs by sulforhodamine B assay; details: U-251, 48 h; outline: as §2
[19] = test system: Malme-3M; assay: Anticancer activity against human MALME-3M cells after 48 hrs by sulforhodamine B assay; outline: as §1
[20] = test system: M14; assay: Anticancer activity against human M14 cells after 48 hrs by sulforhodamine B assay; details: M14, 48 h; outline: as §1
[21] = test system: SK-MEL-2; assay: Anticancer activity against human SK-MEL-2 cells after 48 hrs by sulforhodamine B assay; details: SK-MEL-2, 48 h; outline: as §1
[22] = test system: SK-MEL-28; assay: Anticancer activity against human SK-MEL-28 cells after 48 hrs by sulforhodamine B assay; details: SK-MEL-28, 48 h; outline: as §1
[23] = test system: SK-MEL-5; assay: Anticancer activity against human SK-MEL-5 cells after 48 hrs by sulforhodamine B assay; details: SK-MEL-5, 48 h; outline: as §1
[24] = test system: UACC-257; assay: Anticancer activity against human UACC257 cells after 48 hrs by sulforhodamine B assay; details: UACC-257, 48 h; outline: as §2
[25] = test system: UACC-62; assay: Anticancer activity against human UACC62 cells after 48 hrs by sulforhodamine B assay; details: UACC-62, 48 h; outline: as §2
[26] = test system: IGROV-1; assay: Anticancer activity against human IGROV1 cells after 48 hrs by sulforhodamine B assay; details: IGROV-1, 48 h; outline: as §1
[27] = test system: OVCAR-3; assay: Anticancer activity against human OVCAR-3 cells after 48 hrs by sulforhodamine B assay; details: OVCAR-3, 48 h; outline: as §1
[28] = test system: OVCAR-4; assay: Anticancer activity against human OVCAR4 cells after 48 hrs by sulforhodamine B assay; details: OVCAR-4, 48 h; outline: as §1
[29] = test system: OVCAR-8; assay: Anticancer activity against human OVCAR8 cells after 48 hrs by sulforhodamine B assay; details: OVCAR-8, 48 h; outline: as §1
[30] = test system: SK-OV-3; assay: Anticancer activity against human SKOV3 cells after 48 hrs by sulforhodamine B assay; details: SK-OV-3, 48 h; outline: as §1
[31] = test system: 786-0; assay: Anticancer activity against human 786-0 cells after 48 hrs by sulforhodamine B assay; details: 786-0, 48 h; outline: as §1
[32] = test system: A498; assay: Anticancer activity against human A498 cells after 48 hrs by sulforhodamine B assay; details: A498, 48 h; outline: as §1
[33] = test system: ACHN; assay: Anticancer activity against human ACHN cells after 48 hrs by sulforhodamine B assay; outline: as §1
[34] = test system: CAKI-1; assay: Anticancer activity against human Caki1 cells after 48 hrs by sulforhodamine B assay; details: CAKI-1, 48 h; outline: as §1
[35] = test system: SN12C; assay: Anticancer activity against human SN12C cells after 48 hrs by sulforhodamine B assay; outline: as §2
[36] = test system: TK-10; assay: Anticancer activity against human TK10 cells after 48 hrs by sulforhodamine B assay; details: TK-10, 48 h; outline: as §2
[37] = test system: UO-31; assay: Anticancer activity against human UO31 cells after 48 hrs by sulforhodamine B assay; details: UO-31, 48 h; outline: as §2
[38] = test system: PC-3; assay: Anticancer activity against human PC3 cells after 48 hrs by sulforhodamine B assay; details: PC-3, 48 h; outline: as §1
[39] = test system: DU-145; assay: Anticancer activity against human DU145 cells after 48 hrs by sulforhodamine B assay; details: DU-145, 48 h; outline: as §1
[40] = test system: MCF7; assay: Anticancer activity against human MCF7 cells after 48 hrs by sulforhodamine B assay; details: MCF7, 48 h; outline: as §1
[41] = test system: NCI/ADR-RES; assay: Anticancer activity against human NCI/ADR-RES cells after 48 hrs by sulforhodamine B assay; outline: as §1
[42] = Anticancer activity against human Hs 578T cells after 48 hrs by sulforhodamine B assay; outline: as §1
[43] = test system: MDA-MB-435; assay: Anticancer activity against human MDA-MB-435 cells after 48 hrs by sulforhodamine B assay; details: MDA-MB-435, 48 h; outline: as §1
[44] = test system: BT-549; assay: Anticancer activity against human BT549 cells after 48 hrs by sulforhodamine B assay; details: BT-549, 48 h; outline: as §1
[45] = test system: T47D; assay: Anticancer activity against human T47D cells after 48 hrs by sulforhodamine B assay; outline: as §2

Structure (SMILES): O=C(Nc1nc2ccccc2s1)NC(C(F)(F)F)C(F)(F)F
- GI50 [1]: 29.5 µM
- GI50 [2]: 25.7 µM
- GI50 [3]: 20.9 µM
- GI50 [4]: 38 µM
- GI50 [5]: 33.9 µM
- GI50 [6]: 25.7 µM
- GI50 [7]: 18.2 µM
- GI50 [8]: 22.4 µM
- GI50 [9]: 17.8 µM
- GI50 [10]: 16.6 µM
- GI50 [11]: 25.7 µM
- GI50 [12]: 19.5 µM
- GI50 [13]: 29.5 µM
- GI50 [14]: 33.9 µM
- GI50 [15]: 29.5 µM
- GI50 [16]: 23.4 µM
- GI50 [17]: 26.9 µM
- GI50 [18]: 24.5 µM
- GI50 [19]: 20.4 µM
- GI50 [20]: 19.1 µM
- GI50 [21]: 22.9 µM
- GI50 [22]: 35.5 µM
- GI50 [23]: 15.5 µM
- GI50 [24]: 20.4 µM
- GI50 [25]: 24.5 µM
- GI50 [26]: 38 µM
- GI50 [27]: 18.2 µM
- GI50 [28]: 28.8 µM
- GI50 [29]: 33.9 µM
- GI50 [30]: 30.9 µM
- GI50 [31]: 28.8 µM
- GI50 [32]: 20 µM
- GI50 [33]: 28.2 µM
- GI50 [34]: 28.8 µM
- GI50 [35]: 14.1 µM
- GI50 [36]: 31.6 µM
- GI50 [37]: 3.24 µM
- GI50 [38]: 25.1 µM
- GI50 [39]: 30.2 µM
- GI50 [40]: 28.2 µM
- GI50 [41]: 27.5 µM
- GI50 [42]: 26.9 µM
- GI50 [43]: 31.6 µM
- GI50 [44]: 28.2 µM
- GI50 [45]: 17 µM

Structure (SMILES): O=c1[nH]cc(F)c(=O)[nH]1 [FLUOROURACIL]
- GI50 [1]: 0.355 µM
- GI50 [2]: 0.024 µM
- GI50 [3]: 61.7 µM
- GI50 [4]: 0.398 µM
- GI50 [5]: 77.6 µM
- GI50 [6]: 55 µM
- GI50 [7]: 0.178 µM
- GI50 [8]: 0.0562 µM
- GI50 [9]: 0.158 µM
- GI50 [10]: 0.229 µM
- GI50 [11]: 0.11 µM
- GI50 [12]: 0.178 µM
- GI50 [13]: 0.214 µM
- GI50 [14]: 0.933 µM
- GI50 [15]: 1.58 µM
- GI50 [16]: 0.229 µM
- GI50 [17]: 0.0631 µM
- GI50 [18]: 0.912 µM
- GI50 [19]: 0.0513 µM
- GI50 [20]: 0.977 µM
- GI50 [21]: 56.2 µM
- GI50 [22]: 1.02 µM
- GI50 [23]: 0.468 µM
- GI50 [24]: 3.55 µM
- GI50 [25]: 0.525 µM
- GI50 [26]: 1.23 µM
- GI50 [27]: 0.0158 µM
- GI50 [28]: 4.47 µM
- GI50 [29]: 1.74 µM
- GI50 [30]: 21.9 µM
- GI50 [31]: 0.724 µM
- GI50 [32]: 0.398 µM
- GI50 [33]: 0.295 µM
- GI50 [34]: 0.0724 µM
- GI50 [35]: 0.501 µM
- GI50 [36]: 1.12 µM
- GI50 [37]: 1.41 µM
- GI50 [38]: 2.34 µM
- GI50 [39]: 0.363 µM
- GI50 [40]: 0.0794 µM
- GI50 [41]: 0.316 µM
- GI50 [42]: 9.77 µM
- GI50 [43]: 0.0724 µM
- GI50 [44]: 10.7 µM
- GI50 [45]: 8.13 µM

Structure (SMILES): CC(NC(=O)Nc1nc2ccccc2s1)(C(F)(F)F)C(F)(F)F
- GI50 [1]: 18.2 µM
- GI50 [2]: 3.63 µM
- GI50 [3]: 74.1 µM
- GI50 [4]: 31.6 µM
- GI50 [5]: 75.9 µM
- GI50 [6]: 38.9 µM
- GI50 [7]: 26.9 µM
- GI50 [8]: 24.5 µM
- GI50 [9]: 38 µM
- GI50 [10]: 41.7 µM
- GI50 [11]: > 100 µM
- GI50 [12]: 19.5 µM
- GI50 [13]: 46.8 µM
- GI50 [14]: 45.7 µM
- GI50 [15]: 29.5 µM
- GI50 [16]: 60.3 µM
- GI50 [17]: 24.5 µM
- GI50 [18]: 33.9 µM
- GI50 [19]: 15.1 µM
- GI50 [20]: 37.2 µM
- GI50 [21]: 30.2 µM
- GI50 [22]: 72.4 µM
- GI50 [23]: 49 µM
- GI50 [24]: 51.3 µM
- GI50 [25]: > 100 µM
- GI50 [26]: 41.7 µM
- GI50 [28]: 21.9 µM
- GI50 [29]: 52.5 µM
- GI50 [30]: 52.5 µM
- GI50 [31]: 20.4 µM
- GI50 [32]: > 100 µM
- GI50 [33]: 28.8 µM
- GI50 [34]: 38.9 µM
- GI50 [35]: 25.7 µM
- GI50 [36]: 49 µM
- GI50 [37]: 2.19 µM
- GI50 [38]: 34.7 µM
- GI50 [39]: 91.2 µM
- GI50 [40]: 38 µM
- GI50 [41]: > 100 µM
- GI50 [42]: 18.6 µM
- GI50 [43]: 41.7 µM
- GI50 [44]: > 100 µM
- GI50 [45]: 38 µM
